Measured values from ChEMBL document CHEMBL5329156, “Discovery and development of novel substituted monohydrazides as potent antifungal agents” (RSC Med Chem, 2023).
Converted amounts (≈) assume the structure as drawn.

Experiments:
Candida duobushaemulonii [1] = assay: Antifungal activity against Candida duobushaemulonii AR Bank # 394 assessed as fungal growth inhibition by double dilution method; assay type: functional; conditions: Candidozyma duobushaemuli
In short: (§1)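 Broth microdilution after CLSI M27-A3/M38-A2 with minor changes. Single colony grown overnight in YPD at 35 °C, 200 rpm. Compound final range 0.06-31.3 µg/mL; incubated 48 h at 35 °C.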

[Candida] auris [2] = Antifungal activity against Candida auris AR Bank # 385 assessed as fungal growth inhibition by double dilution method; assay type: functional; conditions: Candidozyma auris; in short: as §1
[Candida] haemuloni [3] = Antifungal activity against Candida haemulonii AR Bank # 395 assessed as fungal growth inhibition by double dilution method; assay type: functional; conditions: Candidozyma haemuli; in short: as §1
Candida duobushaemulonii [4] = assay: Antifungal activity against Candida duobushaemulonii AR Bank # 392 assessed as fungal growth inhibition by double dilution method; assay type: functional; conditions: Candidozyma duobushaemuli; in short: as §1
Candida albicans [5] = assay: Antifungal activity against itraconazole/fluconazole resistant Candida albicans ATCC 90819 assessed as fungal growth inhibition by double dilution method; assay type: functional
In short: (§2)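 Broth microdilution after CLSI M27-A3/M38-A2 with minor modifications. A single colony was grown overnight in YPD at 35 °C with shaking at 200 rpm. Cells were mixed 1:1 with compound (final 0.06-31.3 µg/mL, from DMSO stocks) and incubated 48 h at 35 °C.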

HEK293 = assay: Cytotoxicity against human HEK-293 cells assessed as reduction in cell viability at 31.3 microg/ml; assay type: toxicity, cell-based; conditions: dose 31.3 µg/ml
In short: (§3)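 Cells in DMEM with 10% FBS and 1% Pen/Strep, seeded at 10,000 cells/well and held overnight at 37 °C, 5% CO2. Compounds added at final 31.3-0.12 µg/mL (0.05% DMSO vehicle) for 24 h. Resazurin then added for 6 h; fluorescence read at ex 560/em 590. Triton X-100 1% as positive control; values normalized to vehicle. Run in quadruplicate.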

Candida albicans [6] = assay: Antifungal activity against Candida albicans ATCC 64124 assessed as fungal growth inhibition by double dilution method; assay type: functional; in short: as §2
Nakaseomyces glabratus [7] = assay: Antifungal activity against Candida glabrata ATCC 22019 assessed as fungal growth inhibition by double dilution method; assay type: functional; in short: as §1
[Candida] haemuloni [8] = Antifungal activity against Candida haemulonii AR Bank # 393 assessed as fungal growth inhibition by double dilution method; assay type: functional; conditions: Candidozyma haemuli; in short: as §1
Pichia kudriavzevii [9] = assay: Antifungal activity against Pichia kudriavzevii ATCC 6258 assessed as fungal growth inhibition by double dilution method; assay type: functional; in short: as §1
Cryptococcus neoformans = assay: Antifungal activity against Cryptococcus neoformans ATCC MYA-895 assessed as fungal growth inhibition by double dilution method; assay type: functional; in short: as §1
Aspergillus fumigatus [10] = assay: Antifungal activity against Aspergillus fumigatus NRRL 163 assessed as fungal growth inhibition by double dilution method; assay type: functional
Kodamaea ohmeri = assay: Antifungal activity against Kodamaea ohmeri AR Bank # 396 assessed as fungal growth inhibition by double dilution method; assay type: functional; in short: as §1
Nakaseomyces glabratus [11] = assay: Antifungal activity against Candida glabrata ATCC 2001 assessed as fungal growth inhibition by double dilution method; assay type: functional; in short: as §1
Clavispora lusitaniae = assay: Antifungal activity against Clavispora lusitaniae AR Bank # 398 assessed as fungal growth inhibition by double dilution method; assay type: functional; in short: as §1
[Candida] auris [12] = Antifungal activity against Candida auris AR Bank # 387 assessed as fungal growth inhibition by double dilution method; assay type: functional; conditions: Candidozyma auris; in short: as §1
[Candida] auris [13] = Antifungal activity against Candida auris AR Bank # 389 assessed as fungal growth inhibition by double dilution method; assay type: functional; conditions: Candidozyma auris; in short: as §1
Aspergillus terreus = assay: Antifungal activity against Aspergillus terreus ATCC MYA-3633 assessed as fungal growth inhibition by double dilution method; assay type: functional
Candida albicans [14] = assay: Antifungal activity against itraconazole/fluconazole resistant Candida albicans ATCC MYA-1003 assessed as fungal growth inhibition by double dilution method; assay type: functional; in short: as §2
Candida duobushaemulonii [15] = assay: Antifungal activity against Candida duobushaemulonii AR Bank # 391 assessed as fungal growth inhibition by double dilution method; assay type: functional; conditions: Candidozyma duobushaemuli; in short: as §1
[Candida] auris [16] = Antifungal activity against Candida auris AR Bank # 388 assessed as fungal growth inhibition by double dilution method; assay type: functional; conditions: Candidozyma auris; in short: as §1
[Candida] auris [17] = Antifungal activity against Candida auris AR Bank # 381 assessed as fungal growth inhibition by double dilution method; assay type: functional; conditions: Candidozyma auris; in short: as §1
[Candida] auris [18] = Antifungal activity against Candida auris AR Bank # 0384 assessed as fungal growth inhibition by double dilution method; assay type: functional; conditions: Candidozyma auris; in short: as §1
[Candida] auris [19] = Antifungal activity against Candida auris AR Bank # 382 assessed as fungal growth inhibition by double dilution method; assay type: functional; conditions: Candidozyma auris; in short: as §1
Saccharomyces cerevisiae [20] = assay: Antifungal activity against Saccharomyces cerevisiae AR Bank # 400 assessed as fungal growth inhibition by double dilution method; assay type: functional; in short: as §1
Aspergillus nidulans = assay: Antifungal activity against Aspergillus nidulans ATCC 38163 assessed as fungal growth inhibition by double dilution method; assay type: functional
Saccharomyces cerevisiae [21] = assay: Antifungal activity against Saccharomyces cerevisiae AR Bank # 399 assessed as fungal growth inhibition by double dilution method; assay type: functional; in short: as §1
[Candida] auris [22] = Antifungal activity against Candida auris AR Bank # 386 assessed as fungal growth inhibition by double dilution method; assay type: functional; conditions: Candidozyma auris; in short: as §1
[Candida] auris [23] = Antifungal activity against Candida auris AR Bank # 390 assessed as fungal growth inhibition by double dilution method; assay type: functional; conditions: Candidozyma auris; in short: as §1
Candida albicans [24] = assay: Antifungal activity against itraconazole/fluconazole susceptible Candida albicans ATCC MYA-2876 assessed as fungal growth inhibition by double dilution method; assay type: functional; in short: as §2
HepG2 = assay: Cytotoxicity against human HepG2 cells assessed as reduction in cell viability upto 31.3 microg/ml; assay type: toxicity, cell-based; conditions: dose < 31.3 µg/ml; in short: as §3
Aspergillus fumigatus [25] = assay: Antifungal activity against Aspergillus fumigatus NRRL 6113 assessed as fungal growth inhibition by double dilution method; assay type: functional
Pichia kudriavzevii [26] = assay: Antifungal activity against Pichia kudriavzevii AR Bank # 397 assessed as fungal growth inhibition by double dilution method; assay type: functional; in short: as §1
[Candida] auris [27] = Antifungal activity against Candida auris AR Bank # 384 assessed as fungal growth inhibition by double dilution method; assay type: functional; conditions: Candidozyma auris; in short: as §1
Candida albicans [28] = assay: Antifungal activity against Candida albicans ATCC 10231 assessed as fungal growth inhibition by double dilution method; assay type: functional; in short: as §1
Aspergillus flavus = assay: Antifungal activity against Aspergillus flavus ATCC MYA-3631 assessed as fungal growth inhibition by double dilution method; assay type: functional
[Candida] auris [29] = Antifungal activity against Candida auris AR Bank # 383 assessed as fungal growth inhibition by double dilution method; assay type: functional; conditions: Candidozyma auris; in short: as §1
Candida albicans [30] = assay: Antifungal activity against itraconazole/fluconazole resistant Candida albicans ATCC MYA-1237 assessed as fungal growth inhibition by double dilution method; assay type: functional; in short: as §2
[Candida] auris [31] = Antifungal activity against Candida auris AR Bank # 0390 assessed as fungal growth inhibition by double dilution method; assay type: functional; conditions: Candidozyma auris; in short: as §1
Aspergillus fumigatus [32] = assay: Antifungal activity against Aspergillus fumigatus NRRL 5109 assessed as fungal growth inhibition by double dilution method; assay type: functional
Candida albicans [33] = assay: Antifungal activity against itraconazole/fluconazole susceptible Candida albicans ATCC MYA-2310 assessed as fungal growth inhibition by double dilution method; assay type: functional; in short: as §2
J774.A1 = assay: Cytotoxicity against J774A.1 cells assessed as reduction in cell viability at 31.3 microg/ml; assay type: toxicity, cell-based; conditions: mouse, dose 31.3 µg/ml; in short: as §3

With `COc1cccc(NNC(=O)c2cnccn2)c1` the MIC (Candida duobushaemulonii [1]) was 1.95 µg/mL (≈ 7.98 µM), the MIC ([Candida] auris [2]) was 7.8 µg/mL (≈ 31.9 µM) and the MIC ([Candida] haemuloni [3]) was 0.49 µg/mL (≈ 2.01 µM). For the same compound, the MIC (Candida duobushaemulonii [4]) was 0.98 µg/mL (≈ 4.01 µM), the MIC (Candida albicans [5]) was 1.95 µg/mL (≈ 7.98 µM) and the Activity (HEK293) was “Non-Toxic”. The MIC (Candida albicans [6]) was 0.98 µg/mL (≈ 4.01 µM), the MIC (Nakaseomyces glabratus [7]) was 1.95 µg/mL (≈ 7.98 µM) and the MIC ([Candida] haemuloni [8]) was 0.49 µg/mL (≈ 2.01 µM). It also gave an MIC (Pichia kudriavzevii [9]) of 0.49 µg/mL (≈ 2.01 µM), an MIC (Cryptococcus neoformans) of 0.49 µg/mL (≈ 2.01 µM) and an MIC (Aspergillus fumigatus [10]) of 15.6 µg/mL (≈ 63.9 µM). The MIC (Kodamaea ohmeri) was 0.49 µg/mL (≈ 2.01 µM), the MIC (Nakaseomyces glabratus [11]) was 7.8 µg/mL (≈ 31.9 µM) and the MIC (Clavispora lusitaniae) was 1.95 µg/mL (≈ 7.98 µM). The MIC ([Candida] auris [12]) was 0.98 µg/mL (≈ 4.01 µM), the MIC ([Candida] auris [13]) was 0.98 µg/mL (≈ 4.01 µM) and the MIC (Aspergillus terreus) was 1.95 µg/mL (≈ 7.98 µM). The MIC (Candida albicans [14]) was 0.98 µg/mL (≈ 4.01 µM), the MIC (Candida duobushaemulonii [15]) was 3.9 µg/mL (≈ 16 µM) and the MIC ([Candida] auris [16]) was 3.9 µg/mL (≈ 16 µM). The MIC ([Candida] auris [17]) was 1.95 µg/mL (≈ 7.98 µM), the MIC ([Candida] auris [18]) was 1.95 µg/mL (≈ 7.98 µM) and the MIC ([Candida] auris [19]) was 0.98 µg/mL (≈ 4.01 µM). The MIC (Saccharomyces cerevisiae [20]) was 3.9 µg/mL (≈ 16 µM), the MIC (Aspergillus nidulans) was 1.95 µg/mL (≈ 7.98 µM) and the MIC (Saccharomyces cerevisiae [21]) was 7.8 µg/mL (≈ 31.9 µM). For the same compound, the MIC ([Candida] auris [22]) was 0.49 µg/mL (≈ 2.01 µM), the MIC ([Candida] auris [23]) was 0.98 µg/mL (≈ 4.01 µM) and the MIC (Candida albicans [24]) was 1.95 µg/mL (≈ 7.98 µM). For the same compound, the Activity (HepG2) was “Non-Toxic”, the MIC (Aspergillus fumigatus [25]) was over 31.3 µg/mL and the MIC (Pichia kudriavzevii [26]) was 0.49 µg/mL (≈ 2.01 µM). It also gave an MIC ([Candida] auris [27]) of 1.95 µg/mL (≈ 7.98 µM), an MIC (Candida albicans [28]) of 0.49 µg/mL (≈ 2.01 µM) and an MIC (Aspergillus flavus) of over 31.3 µg/mL. For the same compound, the MIC ([Candida] auris [29]) was 1.95 µg/mL (≈ 7.98 µM), the MIC (Candida albicans [30]) was 1.95 µg/mL (≈ 7.98 µM) and the MIC ([Candida] auris [31]) was 0.98 µg/mL (≈ 4.01 µM). The MIC (Aspergillus fumigatus [32]) was 7.8 µg/mL (≈ 31.9 µM), the MIC (Candida albicans [33]) was 1.95 µg/mL (≈ 7.98 µM) and the Activity (J774.A1) was “Non-Toxic”.
